Source: ChEMBL document CHEMBL2331243, “Discovery and mechanism study of SIRT1 activators that promote the deacetylation of fluorophore-labeled substrate” (J Med Chem, 2013)
Activity calls are given as the source filed them. The rule behind the calls is not given here.

Columns and labels:
[1] = molecular target: T1, NAD-dependent protein deacetylase sirtuin-1 (Homo sapiens) (UniProt Q96EB6); assay: Activation of N-terminal His6-tagged SIRT1 (156 to 664 amino acid residues) (unknown origin) expressed in Escherichia coli BL21(DE3) using ac-RHKKac-AMC as substrate at 50 uM after 45 mins by fluorimetric analysis relative to control
T1 sequence (whole entry): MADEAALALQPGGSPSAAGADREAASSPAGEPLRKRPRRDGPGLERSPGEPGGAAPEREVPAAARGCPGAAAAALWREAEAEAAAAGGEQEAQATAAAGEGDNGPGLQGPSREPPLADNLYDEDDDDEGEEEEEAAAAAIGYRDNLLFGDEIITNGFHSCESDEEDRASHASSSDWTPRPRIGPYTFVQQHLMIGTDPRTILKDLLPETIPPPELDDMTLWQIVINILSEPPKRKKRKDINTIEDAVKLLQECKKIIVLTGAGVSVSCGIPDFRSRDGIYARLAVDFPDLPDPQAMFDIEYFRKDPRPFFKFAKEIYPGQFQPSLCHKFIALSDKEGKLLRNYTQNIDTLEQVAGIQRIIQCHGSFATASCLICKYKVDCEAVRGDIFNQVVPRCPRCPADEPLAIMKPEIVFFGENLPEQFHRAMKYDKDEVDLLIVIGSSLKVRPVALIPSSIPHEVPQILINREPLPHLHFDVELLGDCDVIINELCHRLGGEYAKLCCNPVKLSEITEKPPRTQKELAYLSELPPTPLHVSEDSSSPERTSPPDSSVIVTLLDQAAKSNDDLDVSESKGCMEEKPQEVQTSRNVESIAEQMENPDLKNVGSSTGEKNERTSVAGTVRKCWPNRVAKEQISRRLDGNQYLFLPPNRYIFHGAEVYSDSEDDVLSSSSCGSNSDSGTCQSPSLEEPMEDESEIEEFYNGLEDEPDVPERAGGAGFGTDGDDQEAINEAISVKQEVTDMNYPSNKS
Procedure, shortened: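 Fluorogenic deacetylation screen: 1 μM SIRT1 with 750 μM NAD⁺ and 31.25 μM ac-RHKK_ac-AMC in Tris buffer (25 mM Tris, 137 mM NaCl, 2.7 mM KCl, 1 mM MgCl₂, pH 8.0). Compounds at 50 μM from DMSO stocks; DMSO alone as blank. Trypsin then releases AMC from deacetylated peptide; fluorescence read at 340/490 nm.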

[2] = molecular target: T2, NAD-dependent protein deacetylase sirtuin-1 (Homo sapiens, UniProt Q96EB6); assay: Activation of N-terminal His6-tagged SIRT1 (156 to 664 amino acid residues) (unknown origin) expressed in Escherichia coli BL21(DE3) using ac-RHKKac-AMC as substrate after 45 mins by fluorometric analysis
T2 sequence (Q96EB6 whole entry): T1 sequence (whole entry)

[3] = molecular target: T1, NAD-dependent protein deacetylase sirtuin-1 (Homo sapiens); assay: Activation of N-terminal His6-tagged SIRT1 (156 to 664 amino acid residues) (unknown origin) expressed in Escherichia coli BL21(DE3) using ac-RHKKac-NH2 as substrate after 45 mins by HPLC analysis
[4] = molecular target: T1, NAD-dependent protein deacetylase sirtuin-1 (Homo sapiens); assay: Activation of SIRT1 in human MCF7 cells assessed as reduction in doxorubicin-induced acetyl-p53 level up to 100 uM after 6 hrs by Western blotting analysis; assay type: cell-based
Procedure, shortened: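 MCF-7 cells were seeded at 1 × 10⁵ per well in DMEM with 10% FCS and grown 24 h at 37 °C, 5% CO₂. Graded compound concentrations were added together with 0.1 μM TSA and 5 μM doxorubicin for 6 h. Lysate (50 μg protein) was run on a 9% gel and blotted with an anti-acetyl-p53 (Lys382) polyclonal antibody at 4 °C overnight, then HRP anti-rabbit IgG with chemiluminescence.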

[5] = molecular target: T3, NAD-dependent protein deacetylase sirtuin-2 (Homo sapiens, UniProt Q8IXJ6); assay: Activation of at N-terminal GST-tagged SIRT2 (34 to 356 amino acid residues) (unknown origin) expressed in Escherichia coli BL21(DE3) using ac-RHKKac-AMC as substrate after 45 mins by fluorometric analysis
T3 sequence (Q8IXJ6 whole entry): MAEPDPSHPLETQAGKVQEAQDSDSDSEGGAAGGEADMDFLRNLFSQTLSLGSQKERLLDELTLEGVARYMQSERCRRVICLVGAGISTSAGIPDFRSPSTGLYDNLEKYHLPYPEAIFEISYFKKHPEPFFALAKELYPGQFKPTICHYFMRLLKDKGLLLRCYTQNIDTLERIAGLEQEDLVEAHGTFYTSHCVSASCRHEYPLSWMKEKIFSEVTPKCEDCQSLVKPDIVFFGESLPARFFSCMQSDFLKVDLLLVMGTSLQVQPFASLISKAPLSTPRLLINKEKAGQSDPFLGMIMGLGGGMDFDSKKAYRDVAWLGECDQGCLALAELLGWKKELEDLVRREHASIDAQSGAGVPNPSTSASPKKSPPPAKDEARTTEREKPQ
Procedure, shortened: (§1)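 Fluorescent deacetylation assay in 25 mM Tris, 137 mM NaCl, 2.7 mM KCl, 1 mM MgCl₂, pH 8.0, with 750 μM NAD⁺ and 31.25 μM ac-RHKK_ac-AMC. Enzyme was 3.6 μM SIRT3 or 4.2 μM GST-SIRT2, set to match SIRT1 activity. Trypsin released AMC from the deacetylated peptide, read at ex 340 / em 490 nm. Compounds were added from DMSO (DMSO as blank): single point at 50 μM, or 3-fold DMSO dilution series. EC1.5 (concentration giving 50% activity increase) and maximum activation were fitted to a dose–response function.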

[6] = molecular target: T4, NAD-dependent protein deacetylase sirtuin-2 (Homo sapiens) (UniProt Q8IXJ6); assay: Activation of at N-terminal GST-tagged SIRT2 (34 to 356 amino acid residues) (unknown origin) expressed in Escherichia coli BL21(DE3) using ac-RHKKac-AMC as substrate at 50 uM after 45 mins by fluorometric analysis relative to control; procedure, shortened: as §1
T4 sequence (whole entry): T3 sequence (Q8IXJ6 whole entry)

Row | max activation [1] [%] | EC50 [2] [µM] | SMILES | other results
1 | 314 | 2 | O=C(N/N=C/c1cc(Br)c(O)c(Br)c1O)c1ccc(-c2cccnc2)cc1 | –
2 | 270 | 1.7 | O=C(Nc1ccccc1-c1cn2c(CN3CCNCC3)csc2n1)c1ccncn1 | –
3 | 390 | 1.6 | O=C(N/N=C/c1cc(Br)c(O)c(Br)c1O)c1ccc(-c2ccncc2)cc1 | –
4 | 267 | 2.6 | O=C(N/N=C/c1cc(Br)c(O)c(Br)c1O)c1ccc2cc(-c3ccco3)ccc2c1 | –
5 | 196 | 3.7 | N#Cc1ccc(O)c(-c2ccc(C(=O)N/N=C/c3cc(Br)c(O)c(Br)c3O)cc2)c1 | –
6 | 174 | 7 | O=C(N/N=C/c1cc(Br)c(O)c(Br)c1O)c1ccc(Cl)cc1 | –
7 | 322 | 25 | O=C(Nc1ccccc1-c1cn2c(CN3CCNCC3)csc2n1)c1ccccc1 | –
8 | 112 | – | COc1cc(OC)cc(C(=O)N/N=C/c2cc(Br)c(O)c(Br)c2O)c1 | –
9 | 216 | 0.9 | O=C(N/N=C/c1cc(Br)c(O)c(Br)c1O)c1ccc(-c2ccccc2C(F)(F)F)cc1 | –
10 | 161 | 20.5 | O=C(N/N=C/c1cc(Br)c(O)c(Br)c1O)c1ccc(C(F)(F)F)cc1 | –
11 | 375 | 4.5 | O=C(N/N=C/c1cc(Br)c(O)c(Br)c1O)c1cc2ccccc2cc1O | –
12 | 301 | 0.68 | O=C(Nc1ccccc1-c1cn2c(CN3CCNCC3)csc2n1)c1cnc2ccccc2c1 | –
13 | 380 | 6.9 | O=C(Nc1ccccc1-c1cn2c(CN3CCNCC3)csc2n1)c1ccc2occc2c1 | –
14 | 197 | 31 | COc1ccc(C(=O)Nc2ccccc2-c2cn3c(CN4CCNCC4)csc3n2)c(OC)c1 | –
15 | 331 | 1.6 | O=C(N/N=C/c1cc(Br)c(O)c(Br)c1O)c1ccc2ccccc2c1 | –
16 | 119 | – | COc1c(Br)cc(/C=N/NC(=O)c2ccc3cc(Br)ccc3c2)c(O)c1Br | –
17 | 368 | 2.3 | CS(=O)(=O)c1ccc2cc(C(=O)N/N=C/c3cc(Br)c(O)c(Br)c3O)ccc2c1 | –
18 | 381 | 0.61 | O=C(Nc1ccccc1-c1cn2c(CN3CCNCC3)csc2n1)c1cc2ccccc2o1 | –
19 | 298 | 8.7 | COc1c(/C=N/NC(=O)c2ccc3cc(Br)ccc3c2)cc(Br)c(O)c1Br | –
20 | 383 | 130 | O=C(Nc1ccccc1-c1cn2c(CN3CCNCC3)csc2n1)C1CCCC1 | –

Row | max activation [1] [%] | EC50 [2] [µM] | SMILES | other results
21 | 467 | 2.3 | O=C(N/N=C/c1cc(Br)c(O)c(Br)c1O)c1ccc(-c2ccccn2)cc1 | –
22 | 271 | 1.8 | COc1cc(C(=O)Nc2ccccc2-c2cn3c(CN4CCNCC4)csc3n2)cc(OC)c1OC | Activity [3]: inactive
23 | 624 | 0.9 | COc1ccc2cc(C(=O)N/N=C/c3cc(Br)c(O)c(Br)c3O)ccc2c1 | Activity [4]: Active
24 | 242 | 28.1 | COc1c(Br)cc(/C=N/NC(=O)c2ccc(-c3ccccc3)cc2)c(O)c1Br | –
25 | 212 | 5.4 | O=C(N/N=C/c1cc(Br)c(O)c(Br)c1O)c1ccc2c(c1)Cc1ccccc1-2 | EC50 [5]: 16.5 µM; max activation [6]: 206%
26 | 208 | 45 | O=C(Nc1ccccc1-c1cn2c(CN3CCNCC3)csc2n1)c1cccc2cccnc12 | –
27 | 781 | – | O=C(Nc1ccccc1-c1cn2c(CN3CCNCC3)csc2n1)c1cnc2ccccc2n1 | –
28 | 157 | 10.4 | O=C(N/N=C/c1ccc(O)cc1O)c1ccc(-c2ccccc2)cc1 | –
29 | 374 | 2.1 | O=C(N/N=C/c1cc(Br)c(O)c(Br)c1O)c1ccc(-c2ccco2)cc1 | –
30 | 161 | 9.6 | Cc1ccc(C(=O)N/N=C/c2cc(Br)c(O)c(Br)c2O)cc1 | –
31 | 239 | 55.2 | O=C(N/N=C/c1cc(Br)c(O)c(Br)c1O)c1ccc2ncccc2c1 | –
32 | 433 | 4.4 | N#Cc1ccc2cc(C(=O)N/N=C/c3cc(Br)c(O)c(Br)c3O)ccc2c1 | –
33 | 130 | 14 | O=C(Cc1ccccc1)Nc1ccccc1-c1cn2c(CN3CCNCC3)csc2n1 | –
34 | 380 | 3.4 | O=C(N/N=C/c1cc(Br)c(O)c(Br)c1O)c1ccc(-c2ccc3c(c2)OCO3)cc1 | –
35 | 928 | 3.7 | COc1cccc(C(=O)Nc2ccccc2-c2cn3c(CN4CCNCC4)csc3n2)c1 | –
36 | 212 | 18.3 | O=C(N/N=C/c1cc(Br)c(O)c(Br)c1O)c1cccc(-c2ccccc2)c1 | –
37 | 246 | 1.7 | O=C(N/N=C/c1cc(Br)c(O)c(Br)c1O)c1ccc(-c2ccccc2)cc1 | –
38 | 440 | 0.99 | O=C(Nc1ccccc1-c1cn2c(CN3CCNCC3)csc2n1)c1ccc2ccccc2n1 | –
39 | 191 | 18.1 | COc1c(/C=N/NC(=O)c2ccc(-c3ccccc3)cc2)cc(Br)c(O)c1Br | –
